From ChEMBL document CHEMBL4007497, “Development of Potent and Selective Antagonists for the UTP-Activated P2Y4 Receptor” (J Med Chem, 2017)

Legend:
P2Y purinoceptor 4 [1] = target: T1, P2Y purinoceptor 4 (Homo sapiens, UniProt P51582); assay: Antagonist activity at human P2Y4 receptor transfected in human 1321N1 cells assessed as inhibition of UTP-activated intracellular calcium mobilization preincubated for 30 mins followed by UTP addition by fluo-4-dye based fluorescence assay; assay type: functional, cell-based
Summary of the method: (§1)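 1321N1 astrocytoma cells stably expressing the human P2Y subtype, grown in DMEM with 10 % FCS and 200 μg/mL G418 at 37 °C. Plated 50,000 cells/well about 24 h before testing. Cells loaded with fluo-4 AM for 1 h, then placed in HBSS and preincubated 30 min with compound. Agonist was injected at about EC80: ADP 500 nM (P2Y1), UTP 500 nM (P2Y2, P2Y4), UDP 750 nM (P2Y6). Fluorescence read at ex 488/em 525 nm. At least three independent experiments in duplicate. IC50 obtained by nonlinear regression.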

P2Y purinoceptor 6 = P2Y purinoceptor 6 (Homo sapiens, UniProt Q15077); assay: Antagonist activity at human P2Y6 receptor transfected in human 1321N1 cells assessed as inhibition of UDP-activated intracellular calcium mobilization preincubated for 30 mins followed by UDP addition by fluo-4-dye based fluorescence assay; assay type: functional, cell-based; summary of the method: as §1
P2Y purinoceptor 1 = P2Y purinoceptor 1 (Homo sapiens, UniProt P47900); assay: Antagonist activity at human P2Y1 receptor transfected in human 1321N1 cells assessed as inhibition of ADP-activated intracellular calcium mobilization preincubated for 30 mins followed by ADP addition by fluo-4-dye based fluorescence assay; assay type: functional, cell-based; summary of the method: as §1
P2Y purinoceptor 2 = P2Y purinoceptor 2 (Homo sapiens, UniProt P41231); assay: Antagonist activity at human P2Y2 receptor transfected in human 1321N1 cells assessed as inhibition of UTP-activated intracellular calcium mobilization preincubated for 30 mins followed by UTP addition by fluo-4-dye based fluorescence assay; assay type: functional, cell-based; summary of the method: as §1
P2Y purinoceptor 12 = P2Y purinoceptor 12 (Homo sapiens, UniProt Q9H244); assay: Antagonist activity at human P2Y12 receptor expressed in CHO cells assessed as inhibition of 2-MeSADP-induced beta-arrestin translocation preincubated for 30 mins followed by 2-MeSADP addition measured after 90 mins by luminescence-based topcount method; assay type: cell-based
P2Y purinoceptor 4 [2] = target: T1, P2Y purinoceptor 4; assay: Antagonist activity at human P2Y4 receptor transfected in human 1321N1 cells assessed as inhibition of UTP-activated intracellular calcium mobilization at 30 uM preincubated for 30 mins followed by UTP addition by fluo-4-dye based fluorescence assay; assay type: functional, cell-based

Chain of P2Y purinoceptor 6 (Q15077 whole entry): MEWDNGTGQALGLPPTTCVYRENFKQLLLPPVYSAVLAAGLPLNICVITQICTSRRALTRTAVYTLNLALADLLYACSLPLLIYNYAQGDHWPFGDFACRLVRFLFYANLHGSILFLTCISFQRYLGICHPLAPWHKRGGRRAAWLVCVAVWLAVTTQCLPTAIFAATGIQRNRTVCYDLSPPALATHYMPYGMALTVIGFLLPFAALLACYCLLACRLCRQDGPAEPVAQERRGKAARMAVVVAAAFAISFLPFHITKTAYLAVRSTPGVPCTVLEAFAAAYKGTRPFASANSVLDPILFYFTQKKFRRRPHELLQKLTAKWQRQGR
T1 sequence (P51582 whole entry): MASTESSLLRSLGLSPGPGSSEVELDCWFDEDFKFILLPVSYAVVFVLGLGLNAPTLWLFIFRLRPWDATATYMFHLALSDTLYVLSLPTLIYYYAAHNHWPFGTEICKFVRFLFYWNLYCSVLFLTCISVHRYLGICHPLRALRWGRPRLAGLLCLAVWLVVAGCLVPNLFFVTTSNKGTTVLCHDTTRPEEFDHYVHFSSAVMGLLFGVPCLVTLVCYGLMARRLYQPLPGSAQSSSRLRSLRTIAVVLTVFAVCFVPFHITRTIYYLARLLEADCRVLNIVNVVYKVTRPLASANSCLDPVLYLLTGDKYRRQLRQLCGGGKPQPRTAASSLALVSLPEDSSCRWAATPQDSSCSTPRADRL
Chain of P2Y purinoceptor 12 (Q9H244 whole entry): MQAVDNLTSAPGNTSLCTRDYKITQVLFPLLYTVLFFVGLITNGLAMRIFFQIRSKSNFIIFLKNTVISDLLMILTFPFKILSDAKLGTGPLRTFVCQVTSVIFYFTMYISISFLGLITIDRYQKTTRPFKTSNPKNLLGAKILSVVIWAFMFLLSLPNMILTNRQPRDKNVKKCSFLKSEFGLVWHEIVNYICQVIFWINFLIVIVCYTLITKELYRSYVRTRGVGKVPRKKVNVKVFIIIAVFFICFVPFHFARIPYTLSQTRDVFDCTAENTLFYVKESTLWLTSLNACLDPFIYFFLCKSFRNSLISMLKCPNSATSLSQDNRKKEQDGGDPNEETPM
Chain of P2Y purinoceptor 2 (P41231 whole entry): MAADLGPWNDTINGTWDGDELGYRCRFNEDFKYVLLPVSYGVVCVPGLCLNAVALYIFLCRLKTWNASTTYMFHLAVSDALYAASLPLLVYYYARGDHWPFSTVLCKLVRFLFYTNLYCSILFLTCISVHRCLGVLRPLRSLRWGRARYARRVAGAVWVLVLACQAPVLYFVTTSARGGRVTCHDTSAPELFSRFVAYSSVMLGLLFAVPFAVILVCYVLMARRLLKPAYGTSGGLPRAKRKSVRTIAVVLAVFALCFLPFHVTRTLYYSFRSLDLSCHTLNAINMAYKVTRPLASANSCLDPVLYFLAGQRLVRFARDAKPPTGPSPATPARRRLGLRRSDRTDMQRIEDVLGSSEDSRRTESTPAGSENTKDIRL
Chain of P2Y purinoceptor 1 (P47900 whole entry): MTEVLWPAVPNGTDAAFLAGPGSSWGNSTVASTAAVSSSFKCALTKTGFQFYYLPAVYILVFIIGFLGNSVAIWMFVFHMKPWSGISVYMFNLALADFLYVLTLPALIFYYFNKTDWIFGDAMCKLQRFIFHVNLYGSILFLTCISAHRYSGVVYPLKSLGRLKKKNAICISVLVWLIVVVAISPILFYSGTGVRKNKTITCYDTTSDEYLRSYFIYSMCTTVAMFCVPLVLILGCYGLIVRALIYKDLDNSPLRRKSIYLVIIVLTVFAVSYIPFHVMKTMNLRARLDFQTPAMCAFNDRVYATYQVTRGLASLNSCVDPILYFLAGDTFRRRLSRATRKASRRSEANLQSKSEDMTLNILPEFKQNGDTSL

IC50 (P2Y purinoceptor 4 [1]) [µM]	Structure (SMILES)	other results
2.82	Cc1ccc(Nc2cc(S(=O)(=O)O)c(N)c3c2C(=O)c2ccccc2C3=O)cc1	–
3.53	CCc1ccccc1Nc1cc(S(=O)(=O)O)c(N)c2c1C(=O)c1ccccc1C2=O	–
7.42	Nc1c(S(=O)(=O)O)cc(Nc2cccc3ccccc23)c2c1C(=O)c1ccccc1C2=O	–
2.34	Nc1c(S(=O)(=O)O)cc(Nc2cccc(Cl)c2)c2c1C(=O)c1ccccc1C2=O	–
0.395	Cc1ccc(C)c(Sc2ccc(Nc3cc(S(=O)(=O)O)c(N)c4c3C(=O)c3ccccc3C4=O)cc2)c1	IC50 (P2Y purinoceptor 6): 2.67 µM; IC50 (P2Y purinoceptor 1): 2.72 µM; IC50 (P2Y purinoceptor 2): 6.52 µM; IC50 (P2Y purinoceptor 12): 2.96 µM
9.25	COc1cc(Nc2cc(S(=O)(=O)O)c(N)c3c2C(=O)c2ccccc2C3=O)cc(OC)c1	–
4.04	Nc1c(S(=O)(=O)O)cc(Nc2ccc(F)cc2)c2c1C(=O)c1ccccc1C2=O	–
0.625	Nc1c(S(=O)(=O)O)cc(Nc2ccc(Nc3nc(Cl)nc(Nc4ccc(S(=O)(=O)O)cc4)n3)c(S(=O)(=O)O)c2)c2c1C(=O)c1ccccc1C2=O	–
1.69	Nc1c(S(=O)(=O)O)cc(Nc2ccc(Oc3ccc(F)cc3)cc2)c2c1C(=O)c1ccccc1C2=O	–
1.65	Cc1cc(Nc2cc(S(=O)(=O)O)c(N)c3c2C(=O)c2ccccc2C3=O)ccc1Cl	–
6.96	Nc1c(S(=O)(=O)O)cc(Nc2cccc(Br)c2)c2c1C(=O)c1ccccc1C2=O	–
1.7	COc1cccc(Nc2cc(S(=O)(=O)O)c(N)c3c2C(=O)c2ccccc2C3=O)c1 [listing 1 of 3 here]	–
2.59	COc1ccc(Nc2cc(S(=O)(=O)O)c(N)c3c2C(=O)c2ccccc2C3=O)cc1	–
11.2	Cc1ccc(C)c(Nc2cc(S(=O)(=O)O)c(N)c3c2C(=O)c2ccccc2C3=O)c1	–
30	Nc1c(S(=O)(=O)O)cc(Nc2ccc(C(=O)O)cc2)c2c1C(=O)c1ccccc1C2=O	inhibition (P2Y purinoceptor 4 [2]): 57%
1.97 to 3.1	Nc1c(S(=O)(=O)O)cc(Nc2ccccc2)c2c1C(=O)c1ccccc1C2=O [ACID BLUE 25]	IC50 (P2Y purinoceptor 6): 2.79 µM; IC50 (P2Y purinoceptor 1): 17.6 µM; IC50 (P2Y purinoceptor 2): 17.1 µM; IC50 (P2Y purinoceptor 12): 3.12 µM
3.98	COc1ccccc1Nc1cc(S(=O)(=O)O)c(N)c2c1C(=O)c1ccccc1C2=O	–
7.18	Nc1c(S(=O)(=O)O)cc(NCCc2ccccc2)c2c1C(=O)c1ccccc1C2=O	–
1.39	Nc1c(S(=O)(=O)O)cc(Nc2cccc(F)c2)c2c1C(=O)c1ccccc1C2=O	–
9.34	Nc1c(S(=O)(=O)O)cc(Nc2ccccc2Cl)c2c1C(=O)c1ccccc1C2=O	–

IC50 (P2Y purinoceptor 4 [1]) [µM]	Structure (SMILES)	other results
3.03	Nc1c(S(=O)(=O)O)cc(Nc2ccc(Cl)cc2)c2c1C(=O)c1ccccc1C2=O	–
0.373	Nc1c(S(=O)(=O)O)cc(Nc2ccc(Oc3ccc(Cl)cc3)cc2)c2c1C(=O)c1ccccc1C2=O	–
6.1	Nc1c(S(=O)(=O)O)cc(Nc2ccccc2C(=O)O)c2c1C(=O)c1ccccc1C2=O	–
3.16	Nc1c(S(=O)(=O)O)cc(Nc2ccc(O)cc2)c2c1C(=O)c1ccccc1C2=O	–
4.13	COc1cc(Nc2cc(S(=O)(=O)O)c(N)c3c2C(=O)c2ccccc2C3=O)ccc1C	–
3.21	CCc1ccc(Nc2cc(S(=O)(=O)O)c(N)c3c2C(=O)c2ccccc2C3=O)cc1	–
30	O=C1c2ccccc2C(=O)c2c(Nc3cccc(F)c3)cc(S(=O)(=O)O)cc21	–
2.2	Cc1cc(Cl)ccc1Nc1cc(S(=O)(=O)O)c(N)c2c1C(=O)c1ccccc1C2=O	–
> 100	Nc1c(S(=O)(=O)O)cc(Nc2ccc(F)cc2C(=O)O)c2c1C(=O)c1ccccc1C2=O [listing 1 of 2 here]	–
21.1	Nc1c(S(=O)(=O)O)cc(Nc2ccc(O)cc2C(=O)O)c2c1C(=O)c1ccccc1C2=O	–
3.45	Nc1c(S(=O)(=O)O)cc(Nc2ccc(Cc3ccccc3)cc2)c2c1C(=O)c1ccccc1C2=O	–
> 30	Nc1c(S(=O)(=O)O)cc(Nc2ccc([N+](=O)[O-])cc2C(=O)O)c2c1C(=O)c1ccccc1C2=O	inhibition (P2Y purinoceptor 4 [2]): 30%
14.4	Nc1c(S(=O)(=O)O)cc(NCc2ccccc2)c2c1C(=O)c1ccccc1C2=O	–
6.45	Cc1cc(C)cc(Nc2cc(S(=O)(=O)O)c(N)c3c2C(=O)c2ccccc2C3=O)c1	–
1.54	COc1cc(Nc2cc(S(=O)(=O)O)c(N)c3c2C(=O)c2ccccc2C3=O)ccc1F	–
2.99	CCCc1cccc(Nc2cc(S(=O)(=O)O)c(N)c3c2C(=O)c2ccccc2C3=O)c1	–
> 10	COc1cccc(Nc2cc(S(=O)(=O)O)c(N)c3c2C(=O)c2ccccc2C3=O)c1 [listing 2 of 3 here]	–
4.98	COc1ccc(Nc2cc(S(=O)(=O)O)c(N)c3c2C(=O)c2ccccc2C3=O)cc1OC	–
1.91	Nc1c(S(=O)(=O)O)cc(Nc2ccc(Nc3ccccc3)cc2)c2c1C(=O)c1ccccc1C2=O	–
–	COc1cccc(Nc2cc(S(=O)(=O)O)c(N)c3c2C(=O)c2ccccc2C3=O)c1 [listing 3 of 3 here]	inhibition (P2Y purinoceptor 4 [2]): 77%

IC50 (P2Y purinoceptor 4 [1]) [µM]	Structure (SMILES)	other results
23.4	Nc1c(S(=O)(=O)O)cc(Nc2cccc(C(=O)O)c2)c2c1C(=O)c1ccccc1C2=O	–
3.49	Cc1ccccc1Nc1cc(S(=O)(=O)O)c(N)c2c1C(=O)c1ccccc1C2=O	–
3.58	Cc1ccc(Nc2cc(S(=O)(=O)O)c(N)c3c2C(=O)c2ccccc2C3=O)c(C)c1	–
0.746	Cc1cc(Nc2cc(S(=O)(=O)O)c(N)c3c2C(=O)c2ccccc2C3=O)ccc1O	IC50 (P2Y purinoceptor 6): 4.75 µM; IC50 (P2Y purinoceptor 1): 7.65 µM; IC50 (P2Y purinoceptor 2): 16.4 µM; IC50 (P2Y purinoceptor 12): 0.0604 µM
> 30	Cc1cc(Nc2cccc(F)c2)c2c(c1N)C(=O)c1ccccc1C2=O	inhibition (P2Y purinoceptor 4 [2]): -4%
1.94	Nc1c(S(=O)(=O)O)cc(Nc2ccc(Oc3ccccc3)cc2)c2c1C(=O)c1ccccc1C2=O	–
2.22	Cc1cccc(Nc2cc(S(=O)(=O)O)c(N)c3c2C(=O)c2ccccc2C3=O)c1	–
3.3	Nc1c(S(=O)(=O)O)cc(Nc2ccc(Br)cc2)c2c1C(=O)c1ccccc1C2=O	–
1.51	CCc1cccc(Nc2cc(S(=O)(=O)O)c(N)c3c2C(=O)c2ccccc2C3=O)c1	–
> 30	COc1cccc(Nc2cc(C)c(N)c3c2C(=O)c2ccccc2C3=O)c1	inhibition (P2Y purinoceptor 4 [2]): 38%
> 100	Nc1c(S(=O)(=O)O)cc(Nc2ccc(F)cc2C(=O)O)c2c1C(=O)c1ccccc1C2=O [listing 2 of 2 here]	–
2.63	Cc1cccc(Nc2cc(S(=O)(=O)O)c(N)c3c2C(=O)c2ccccc2C3=O)c1C	–
0.482	Cc1ccc(Sc2ccc(Nc3cc(S(=O)(=O)O)c(N)c4c3C(=O)c3ccccc3C4=O)cc2)cc1C	IC50 (P2Y purinoceptor 6): 4.36 µM; IC50 (P2Y purinoceptor 1): 4.55 µM; IC50 (P2Y purinoceptor 2): 10.2 µM; IC50 (P2Y purinoceptor 12): 2.34 µM
> 100	Nc1c(S(=O)(=O)O)cc(Nc2ccc(Br)cc2C(=O)O)c2c1C(=O)c1ccccc1C2=O	inhibition (P2Y purinoceptor 4 [2]): 30%
12.5	Nc1c(S(=O)(=O)O)cc(Nc2cc(F)cc(F)c2)c2c1C(=O)c1ccccc1C2=O	–
3.37	COc1cc(Nc2cc(S(=O)(=O)O)c(N)c3c2C(=O)c2ccccc2C3=O)ccc1Cl	–
2.76	Nc1c(S(=O)(=O)O)cc(Nc2cc(Cl)ccc2C(=O)O)c2c1C(=O)c1ccccc1C2=O	–
1.76	Nc1c(S(=O)(=O)O)cc(Nc2ccc(Oc3ccc(Br)cc3)cc2)c2c1C(=O)c1ccccc1C2=O	–
1.18	Nc1c(S(=O)(=O)O)cc(Nc2ccc(Sc3ccccc3)cc2)c2c1C(=O)c1ccccc1C2=O	–

Structure (SMILES)	IC50 (P2Y purinoceptor 4 [1]) [µM]	other results
Nc1c(S(=O)(=O)O)cc(Nc2ccc(Nc3nc(Cl)nc(Nc4cccc(S(=O)(=O)O)c4)n3)c(S(=O)(=O)O)c2)c2c1C(=O)c1ccccc1C2=O [RB 2]	1.14	–
